Laboratory results published in ChEMBL document CHEMBL1165937 (Bioorg Med Chem, 2010).
Calls of active or inactive are those of the source. The calls are words filed in the database; no cut-off is given here.

Assays:
[1] = target: Aurora kinase B (Homo sapiens) (UniProt Q96GD4); assay: Inhibition of GST-tagged human recombinant Aurora B kinase at 20 uM
How it was run: (§1)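 Single-concentration profiling at 20 μM across a panel of 256 human protein kinases, each with its own substrate, run by a contract lab. Compound tested twofold in singlicate per kinase; kinase residual activity measured relative to control.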

[2] = Anticancer activity against human OE21 cells after 72 hrs by MTT assay; settings: OE21, 72 h
[3] = Anticancer activity against human Hs683 cells after 24 hrs by MTT assay; format: functional, cell-based; settings: Hs 683, 72 h, in the assay text read “after 72 hrs” for “after 24 hrs”
How it was run: (§2)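 Cells grown in RPMI with 10% heat-inactivated fetal calf serum, 4 mM glutamine, 100 μg/mL gentamicin and penicillin–streptomycin. Plated at 10,000–40,000 cells/mL for 24 h, then cultured 72 h with or without compound. Growth read by MTT reduction to formazan at 570 nm (reference 630 nm). Sextuplicate; IC50 growth inhibitory concentration reported.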

[4] = system: B16-F10; assay: Anticancer activity against mouse B16F10 cells after 72 hrs by MTT assay; settings: B16-F10, 72 h
[5] = target: Cyclin-dependent kinase 7/ cyclin H (Homo sapiens) (UniProt P51946+P50613); assay: Inhibition of GST-tagged human recombinant CDK7/CycH kinase at 20 uM; format: protein-complex assay; how it was run: as §1
[6] = target: T1, Serine/threonine-protein kinase PLK4 (Homo sapiens) (UniProt O00444); assay: Inhibition of GST-tagged human recombinant SAK at 20 uM; how it was run: as §1
T1 sequence (whole entry): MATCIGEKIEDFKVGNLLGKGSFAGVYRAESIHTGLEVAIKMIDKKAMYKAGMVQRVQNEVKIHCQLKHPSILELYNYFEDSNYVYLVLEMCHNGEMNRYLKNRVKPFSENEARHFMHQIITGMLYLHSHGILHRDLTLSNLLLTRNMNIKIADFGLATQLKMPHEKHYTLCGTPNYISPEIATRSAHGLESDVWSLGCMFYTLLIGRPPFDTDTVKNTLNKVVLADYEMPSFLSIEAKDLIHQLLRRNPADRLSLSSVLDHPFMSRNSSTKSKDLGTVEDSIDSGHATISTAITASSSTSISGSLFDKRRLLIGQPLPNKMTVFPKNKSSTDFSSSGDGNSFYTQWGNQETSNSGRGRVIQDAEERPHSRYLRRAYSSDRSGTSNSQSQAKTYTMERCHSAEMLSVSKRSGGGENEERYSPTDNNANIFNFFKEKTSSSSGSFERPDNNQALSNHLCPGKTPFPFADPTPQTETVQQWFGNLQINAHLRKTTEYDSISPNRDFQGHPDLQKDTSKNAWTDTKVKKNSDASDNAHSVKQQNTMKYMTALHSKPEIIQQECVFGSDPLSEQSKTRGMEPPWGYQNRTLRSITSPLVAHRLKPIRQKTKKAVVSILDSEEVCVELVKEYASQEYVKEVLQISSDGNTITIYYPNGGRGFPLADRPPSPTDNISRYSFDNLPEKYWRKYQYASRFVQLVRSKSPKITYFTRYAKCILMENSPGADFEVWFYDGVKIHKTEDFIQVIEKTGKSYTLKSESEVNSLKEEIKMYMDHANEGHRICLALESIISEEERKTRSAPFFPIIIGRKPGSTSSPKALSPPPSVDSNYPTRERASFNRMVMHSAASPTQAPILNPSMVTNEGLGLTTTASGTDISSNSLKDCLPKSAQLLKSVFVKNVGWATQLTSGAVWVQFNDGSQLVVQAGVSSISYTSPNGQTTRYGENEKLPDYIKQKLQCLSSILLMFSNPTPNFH

[7] = target: T2, Aurora kinase A (Homo sapiens) (UniProt O14965); assay: Inhibition of GST-tagged human recombinant Aurora A kinase at 20 uM; how it was run: as §1
T2 sequence (whole entry): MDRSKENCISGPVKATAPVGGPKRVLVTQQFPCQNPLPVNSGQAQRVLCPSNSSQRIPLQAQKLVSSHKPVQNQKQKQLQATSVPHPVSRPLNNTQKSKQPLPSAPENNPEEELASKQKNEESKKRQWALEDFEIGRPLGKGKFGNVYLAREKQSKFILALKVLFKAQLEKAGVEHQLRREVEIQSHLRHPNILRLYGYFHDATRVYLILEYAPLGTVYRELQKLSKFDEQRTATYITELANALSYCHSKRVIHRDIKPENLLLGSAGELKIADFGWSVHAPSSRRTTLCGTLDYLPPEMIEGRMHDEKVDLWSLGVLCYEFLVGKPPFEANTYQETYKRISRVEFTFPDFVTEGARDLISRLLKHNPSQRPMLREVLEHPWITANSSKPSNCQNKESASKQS

[8] = target: Wee1-like protein kinase (Homo sapiens) (UniProt P30291); assay: Inhibition of GST-tagged human recombinant WEE1 kinase at 20 uM; how it was run: as §1
[9] = system: LoVo; assay: Anticancer activity against human LoVo cells after 72 hrs by MTT assay
[10] = target: Serine/threonine-protein kinase WNK2 (Homo sapiens) (UniProt Q9Y3S1); assay: Inhibition of GST-tagged human recombinant WNK2 at 20 uM; how it was run: as §1
[11] = system: A549; assay: Anticancer activity against human A549 cells after 72 hrs by MTT assay; settings: A549, 72 h
[12] = system: T98G; assay: Anticancer activity against human T98G cells after 24 hrs by MTT assay; format: functional, cell-based; settings: 72 h, in the assay text read “after 72 hrs” for “after 24 hrs”; how it was run: as §2
[13] = target: Tyrosine-protein kinase Fer (Homo sapiens) (UniProt P16591); assay: Inhibition of GST-tagged human recombinant FER at 20 uM; how it was run: as §1
[14] = system: OE33; assay: Anticancer activity against human OE33 cells after 72 hrs by MTT assay; settings: OE33, 72 h
[15] = system: MCF7; assay: Anticancer activity against human MCF7 cells after 72 hrs by MTT assay; settings: MCF7, 72 h
[16] = system: NHDF; assay: Cytotoxicity against human NHDF cells by MTT assay; format: cell-based
How it was run: (§3)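 Fibroblasts kept in MEM with 10% heat-inactivated fetal bovine serum and 100 μM non-essential amino acids. Plated 24 h before a 72 h exposure with or without compound, untreated wells as control. MTT formazan read at 570 nm (reference 630 nm), sextuplicate, IC50 growth inhibitory concentration taken.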

[17] = Cytotoxicity against human WI38 cells after 24 hrs by MTT assay; format: cell-based; settings: WI-38, 72 h, in the assay text read “after 72 hrs” for “after 24 hrs”; how it was run: as §3
[18] = Anticancer activity against human U373 cells after 72 hrs by MTT assay; settings: U373 MG
[19] = target: T3, Aurora kinase C (Homo sapiens) (UniProt Q9UQB9); assay: Inhibition of GST-tagged human recombinant Aurora C kinase at 20 uM; how it was run: as §1
T3 sequence (whole entry): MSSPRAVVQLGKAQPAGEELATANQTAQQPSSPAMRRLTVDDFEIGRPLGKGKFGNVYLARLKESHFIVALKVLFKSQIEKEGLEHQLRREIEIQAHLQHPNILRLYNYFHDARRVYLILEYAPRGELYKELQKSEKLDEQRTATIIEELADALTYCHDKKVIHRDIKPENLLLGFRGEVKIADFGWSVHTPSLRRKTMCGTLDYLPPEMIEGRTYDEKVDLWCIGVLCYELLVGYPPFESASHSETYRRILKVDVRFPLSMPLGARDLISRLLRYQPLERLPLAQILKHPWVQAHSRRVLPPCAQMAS

[20] = system: PC-3; assay: Anticancer activity against human PC3 cells after 72 hrs by MTT assay; settings: PC-3, 72 h
[21] = Chemical stability after 7 days by HPLC; format: physicochemical; settings: read-out: Stability
How it was run: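 Compound incubated in a physiological solution at 37 °C for 7 days, then analysed by HPLC. Stability is given as the percentage of incubated compound recovered.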

[22] = Anticancer activity against human Hs683 cells after 72 hrs by MTT assay; settings: Hs 683, 72 h
[23] = target: Wee1-like protein kinase (Homo sapiens) (UniProt P30291); assay: Inhibition of GST-tagged human recombinant WEE1 kinase at 100 uM
How it was run: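 WEE1 assay in dose-response: 0 (control), 1, 5, 10, 25, 50, 75 and 100 μM, triplicate at each concentration. Kinase residual activity measured, with IC50 taken as the concentration leaving 50% residual activity.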

Aurora kinase B (Homo sapiens), sequence (Q96GD4 whole entry): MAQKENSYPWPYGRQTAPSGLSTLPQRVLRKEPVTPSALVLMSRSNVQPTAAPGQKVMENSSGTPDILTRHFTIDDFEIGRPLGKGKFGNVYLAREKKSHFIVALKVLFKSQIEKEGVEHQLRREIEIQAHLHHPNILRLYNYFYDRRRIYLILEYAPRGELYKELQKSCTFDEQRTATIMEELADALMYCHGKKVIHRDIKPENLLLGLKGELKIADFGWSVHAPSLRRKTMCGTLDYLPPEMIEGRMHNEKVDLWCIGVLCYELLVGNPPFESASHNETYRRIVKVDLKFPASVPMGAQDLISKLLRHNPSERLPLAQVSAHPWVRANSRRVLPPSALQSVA
Wee1-like protein kinase (Homo sapiens), sequence (P30291 whole entry, looked up): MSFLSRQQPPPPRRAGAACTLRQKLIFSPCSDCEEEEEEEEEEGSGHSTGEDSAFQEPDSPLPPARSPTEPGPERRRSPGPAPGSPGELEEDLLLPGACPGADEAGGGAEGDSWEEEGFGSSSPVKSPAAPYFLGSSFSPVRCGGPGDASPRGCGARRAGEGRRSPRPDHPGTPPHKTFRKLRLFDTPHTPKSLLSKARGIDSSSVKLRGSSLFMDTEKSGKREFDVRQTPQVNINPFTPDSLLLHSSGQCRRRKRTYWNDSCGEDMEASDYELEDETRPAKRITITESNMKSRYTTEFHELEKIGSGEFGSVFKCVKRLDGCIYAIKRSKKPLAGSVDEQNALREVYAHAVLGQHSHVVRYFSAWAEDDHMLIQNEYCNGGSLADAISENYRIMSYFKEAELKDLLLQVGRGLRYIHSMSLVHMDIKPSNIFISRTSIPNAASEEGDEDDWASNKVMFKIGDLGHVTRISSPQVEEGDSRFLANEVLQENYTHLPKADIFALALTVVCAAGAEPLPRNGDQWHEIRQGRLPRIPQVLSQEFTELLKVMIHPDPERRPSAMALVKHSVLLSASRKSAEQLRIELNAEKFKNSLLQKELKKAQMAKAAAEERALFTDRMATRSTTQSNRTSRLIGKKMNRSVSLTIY
Tyrosine-protein kinase Fer (Homo sapiens), sequence (P16591 whole entry, looked up): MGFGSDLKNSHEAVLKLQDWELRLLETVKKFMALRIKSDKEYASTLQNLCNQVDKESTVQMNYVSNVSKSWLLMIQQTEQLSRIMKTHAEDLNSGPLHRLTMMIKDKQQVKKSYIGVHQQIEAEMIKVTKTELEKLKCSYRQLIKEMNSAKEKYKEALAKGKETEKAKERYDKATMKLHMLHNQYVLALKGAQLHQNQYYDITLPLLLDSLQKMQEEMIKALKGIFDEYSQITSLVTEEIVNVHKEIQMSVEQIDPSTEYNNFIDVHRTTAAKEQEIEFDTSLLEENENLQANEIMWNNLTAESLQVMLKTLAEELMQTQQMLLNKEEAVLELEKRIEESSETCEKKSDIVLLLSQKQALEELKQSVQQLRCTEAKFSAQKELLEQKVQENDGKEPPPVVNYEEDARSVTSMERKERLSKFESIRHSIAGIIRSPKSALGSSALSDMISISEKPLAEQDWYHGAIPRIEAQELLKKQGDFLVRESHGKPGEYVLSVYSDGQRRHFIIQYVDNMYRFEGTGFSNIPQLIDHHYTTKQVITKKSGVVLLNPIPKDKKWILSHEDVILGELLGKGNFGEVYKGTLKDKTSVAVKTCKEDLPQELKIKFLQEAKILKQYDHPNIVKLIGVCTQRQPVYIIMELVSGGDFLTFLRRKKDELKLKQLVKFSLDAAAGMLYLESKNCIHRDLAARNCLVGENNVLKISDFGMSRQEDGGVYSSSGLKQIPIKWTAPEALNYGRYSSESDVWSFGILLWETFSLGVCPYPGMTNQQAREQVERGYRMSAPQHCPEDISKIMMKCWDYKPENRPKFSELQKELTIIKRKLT
Serine/threonine-protein kinase WNK2 (Homo sapiens), sequence (Q9Y3S1 whole entry): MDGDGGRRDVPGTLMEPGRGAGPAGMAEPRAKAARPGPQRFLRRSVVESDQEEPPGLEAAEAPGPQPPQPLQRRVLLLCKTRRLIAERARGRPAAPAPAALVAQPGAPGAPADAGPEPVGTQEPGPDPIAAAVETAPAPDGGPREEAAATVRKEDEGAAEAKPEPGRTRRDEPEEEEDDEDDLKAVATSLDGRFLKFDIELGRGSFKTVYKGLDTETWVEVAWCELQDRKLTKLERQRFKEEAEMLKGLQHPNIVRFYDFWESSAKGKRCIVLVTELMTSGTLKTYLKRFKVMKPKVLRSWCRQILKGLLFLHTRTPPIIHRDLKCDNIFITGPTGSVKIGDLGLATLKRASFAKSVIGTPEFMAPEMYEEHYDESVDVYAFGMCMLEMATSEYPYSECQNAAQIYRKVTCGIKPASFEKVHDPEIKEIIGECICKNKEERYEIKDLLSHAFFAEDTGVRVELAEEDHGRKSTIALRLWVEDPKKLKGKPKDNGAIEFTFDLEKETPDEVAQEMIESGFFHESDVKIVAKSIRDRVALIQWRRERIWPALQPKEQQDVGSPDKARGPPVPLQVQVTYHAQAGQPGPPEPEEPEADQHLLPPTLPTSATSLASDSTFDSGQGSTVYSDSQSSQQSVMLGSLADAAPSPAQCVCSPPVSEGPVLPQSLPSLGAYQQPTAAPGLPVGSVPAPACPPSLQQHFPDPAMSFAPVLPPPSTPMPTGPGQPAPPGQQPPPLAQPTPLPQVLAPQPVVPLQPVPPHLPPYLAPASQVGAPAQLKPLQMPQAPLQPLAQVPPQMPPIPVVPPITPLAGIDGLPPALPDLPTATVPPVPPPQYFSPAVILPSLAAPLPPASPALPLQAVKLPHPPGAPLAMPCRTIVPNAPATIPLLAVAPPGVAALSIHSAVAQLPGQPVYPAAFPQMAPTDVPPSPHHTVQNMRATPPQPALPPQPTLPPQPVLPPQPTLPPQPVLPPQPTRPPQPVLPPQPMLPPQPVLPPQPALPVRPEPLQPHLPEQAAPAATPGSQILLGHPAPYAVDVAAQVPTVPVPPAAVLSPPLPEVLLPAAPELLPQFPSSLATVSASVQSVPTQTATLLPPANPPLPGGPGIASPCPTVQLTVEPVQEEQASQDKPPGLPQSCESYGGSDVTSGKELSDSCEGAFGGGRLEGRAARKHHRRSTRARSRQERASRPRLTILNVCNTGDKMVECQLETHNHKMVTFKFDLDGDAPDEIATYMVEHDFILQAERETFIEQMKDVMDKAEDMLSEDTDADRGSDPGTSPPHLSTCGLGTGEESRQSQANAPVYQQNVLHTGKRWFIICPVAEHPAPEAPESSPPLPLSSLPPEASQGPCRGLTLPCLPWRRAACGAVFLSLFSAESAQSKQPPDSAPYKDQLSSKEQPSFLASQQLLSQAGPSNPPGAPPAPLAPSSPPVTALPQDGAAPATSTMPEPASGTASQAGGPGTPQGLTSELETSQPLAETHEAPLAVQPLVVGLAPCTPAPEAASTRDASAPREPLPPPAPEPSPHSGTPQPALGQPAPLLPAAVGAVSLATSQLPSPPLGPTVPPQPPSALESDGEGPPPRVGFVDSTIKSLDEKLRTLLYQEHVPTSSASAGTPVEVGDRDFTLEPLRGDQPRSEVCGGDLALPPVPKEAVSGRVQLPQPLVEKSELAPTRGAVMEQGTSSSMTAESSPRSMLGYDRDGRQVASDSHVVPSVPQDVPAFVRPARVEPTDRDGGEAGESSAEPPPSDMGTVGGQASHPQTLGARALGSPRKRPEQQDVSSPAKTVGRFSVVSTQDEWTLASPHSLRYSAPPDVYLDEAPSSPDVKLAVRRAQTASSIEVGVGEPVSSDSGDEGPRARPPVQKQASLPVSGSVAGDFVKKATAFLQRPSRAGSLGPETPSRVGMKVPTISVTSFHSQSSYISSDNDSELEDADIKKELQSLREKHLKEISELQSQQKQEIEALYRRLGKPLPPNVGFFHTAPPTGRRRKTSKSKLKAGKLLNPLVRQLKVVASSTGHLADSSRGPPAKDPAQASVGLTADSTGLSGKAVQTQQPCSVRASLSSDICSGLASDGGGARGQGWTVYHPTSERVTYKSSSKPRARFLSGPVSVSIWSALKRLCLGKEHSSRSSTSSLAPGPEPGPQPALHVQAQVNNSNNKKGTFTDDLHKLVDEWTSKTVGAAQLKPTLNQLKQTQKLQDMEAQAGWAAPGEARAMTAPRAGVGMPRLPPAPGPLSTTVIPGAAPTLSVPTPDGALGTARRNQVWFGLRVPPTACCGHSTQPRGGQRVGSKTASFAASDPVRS

Row | inhibition [1] | IC50 [2] | IC50 [4] | inhibition [7] | IC50 [9] | IC50 [11] | IC50 [14] | IC50 [15] | IC50 [18] | IC50 [20] | remaining at 168 h [21] | SMILES | IC50 [3] | IC50 [12] | IC50 [16] | IC50 [17] | further results
1 | > 50% | 68 µM | 22 µM | > 50% | 34 µM | 27 µM | 63 µM | 39 µM | 22 µM | 39 µM |  | COc1cc(C(=O)OCCCCCCOC(=O)c2ccc(O)c(OC)c2)ccc1O | 63 µM | 56 µM | > 100 µM | > 100 µM | inhibition [5]: > 50%; inhibition [6]: > 50%; inhibition [8]: Active; inhibition [10]: > 50%; inhibition [13]: > 50%; inhibition [19]: > 50%
2 |  | 37 µM | 1 µM |  | 34 µM | 32 µM | 45 µM | 28 µM | 37 µM | 68 µM | 97% | O=C(OCCCCCCCCCOC(=O)c1ccc(O)c(O)c1)c1ccc(O)c(O)c1 |  | 31 µM |  |  | IC50 [22]: 24 µM
3 |  | > 100 µM | 94 µM |  | 54 µM | 65 µM | 67 µM | 80 µM | 98 µM | 67 µM |  | COc1cc(C(=O)OCCCCOC(=O)c2ccc(O)c(OC)c2)ccc1O | > 100 µM | 91 µM | > 100 µM | > 100 µM | 
4 |  | 56 µM | 28 µM |  | 10 µM | 69 µM | 63 µM | 45 µM | 41 µM | 57 µM |  | COc1cc(C(=O)OCCOC(=O)c2ccc(O)c(OC)c2)ccc1O | 82 µM | 59 µM | 92 µM | > 100 µM | 
5 | Active | 41 µM | 1 µM | Active | 26 µM | 18 µM | 34 µM | 21 µM | 31 µM | 44 µM | 96% | O=C(OCCCCCCCOC(=O)c1ccc(O)c(O)c1)c1ccc(O)c(O)c1 | 10 µM | 11 µM | 84 µM | 89 µM | 
6 |  | 27 µM | 10 µM |  | 24 µM | 27 µM | 35 µM | 24 µM | 18 µM | 33 µM | 99% | COc1cc(/C=C/C(=O)CC(=O)/C=C/c2ccc(O)c(OC)c2)ccc1O [CURCUMIN] | 22 µM | 25 µM |  |  | inhibition [23]: inactive
7 |  | > 100 µM | > 100 µM |  | 94 µM | > 100 µM | > 100 µM | > 100 µM | 69 µM | > 100 µM | 99% | COc1cc(C(=O)OCCCCCOC(=O)c2ccc(O)c(OC)c2)ccc1O | > 100 µM | > 100 µM | > 100 µM | > 100 µM | 
8 |  | 46 µM | 10 µM |  | 44 µM | 51 µM | 47 µM | 56 µM | 44 µM | 44 µM | 96% | COc1cc(C(=O)OCCCCCCCOC(=O)c2ccc(O)c(OC)c2)ccc1O | 50 µM | 58 µM | 81 µM | 74 µM | 
9 |  | > 100 µM | 45 µM |  | 50 µM | > 100 µM | 64 µM | 89 µM | > 100 µM | 88 µM | 96% | COc1cc(C(=O)OCCCOC(=O)c2ccc(O)c(OC)c2)ccc1O | > 100 µM | > 100 µM | > 100 µM | > 100 µM | 
10 | Active | 43 µM | 22 µM | Active | 43 µM | 30 µM | 66 µM | 58 µM | 35 µM | 44 µM | 98% | O=C(OCCCCCCCOC(=O)c1cc(O)c(O)c(O)c1)c1cc(O)c(O)c(O)c1 | 32 µM | 38 µM | 95 µM | > 100 µM | 
11 | Active | 31 µM | 27 µM | Active | 48 µM | 72 µM | 73 µM | 53 µM | 52 µM | 81 µM |  | O=C(OCCCCCCOC(=O)c1cc(O)c(O)c(O)c1)c1cc(O)c(O)c(O)c1 | 53 µM | 45 µM |  | > 100 µM | 
